# Test results: ChEMBL document CHEMBL1649392, “Synthesis of substituted 3-amino-N-phenyl-1H-indazole-1-carboxamides endowed with antiproliferative activity” (Eur J Med Chem, 2011)
# Assay: Cytotoxicity in HFF cells after 72 hrs by trypan blue exclusion assay
# Assay type: cell-based
# Conditions: human
# Procedure, shortened: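 Human normal fibroblasts, 2 × 10⁵ per well, seeded in RPMI 1640 with 10% fetal calf serum plus penicillin and streptomycin at 37 °C under CO₂. Compound added after 24 h. Living cells counted at 72 h by trypan blue exclusion, expressed as percent of control proliferation; GI50 derived.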
compound,measurement,value
CCCCOc1ccc(NC(=O)n2nc(N)c3cc(N)ccc32)cc1,GI50 at 72 h,32 µM
